High-throughput results as filed in PubChem.
Only some compounds are listed: those with a hit (about 3.5% of all), similar ones and a draw of the others.
Cneo AK release – Cryptococcus neoformans cell lysis inducers, primary screen, AK release luminescence, single concentration | C. neoformans lysis, adenylate kinase release luminescence, 4 h; normalised: neutral wells 0, clomiphene wells 100 | lysis activity, % at 15 µM | actives 0.2% (n = 360,000) | AID 651654, 2012;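 active = mean lysis activity across replicates of at least 80%, whatever share of replicates individually reach that level; inactive = mean lysis activity below 80%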
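Material: C. neoformans cells | Amount: Yeast cell density of 5 × 10^6 cells/mL | Medium: Fresh YPD growth medium | Dosing: Single dose | Times: Static 4 h at 37 °C with compound, 1 h detection | Detection: AK luminescence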
MITF act – activators of MITF-driven TRPM1 promoter reporter, primary screen, cell-based, SK-MEL-5, luciferase, single point. SK-MEL-5 TRPM1-promoter luciferase, 24 h; % of positive control, neutral wells = 0. activation, % at 12.5 µM. actives 0.75% (n = 300,000);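 active = mean activation of at least 80% with every replicate also reaching 80%; inconclusive = mean reaches 80% but some replicate falls short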;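 note: 0% = neutral control wells and 100% = parthenolide positive control wells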
esBAF inh – Bmi1 luciferase reporter increase in mESCs, primary screen, esBAF inhibitor project, mouse ES cells, Bmi1 luciferase knock-in, single point. reporter increase, % at 12.5 µM. actives 2% (n = 350,000). 24 h; 100% = twice the neutral-well signal; in the data active = activation above about 40%; inconclusive = no clear call, values can overlap the other calls;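 note: 0% = median of the plate's neutral control wells and 100% = double that signal; a rise in the Bmi1 reporter signal indicates esBAF inhibition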
ERAP1 inh – human ERAP1 aminopeptidase inhibitors, primary screen, biochemical, single point, plate reader. Endoplasmic reticulum aminopeptidase 1 (Homo sapiens), Q9NZ08. recombinant ERAP1, Leu-AMC fluorescence, 60 min. inhibition, % at 10.7 µM. actives 0.15% (n = 340,000). AID 652197, 2013;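 active = mean replicate inhibition of at least 30%, or all replicates individually reaching that 30% level; inactive = mean below 30% and not every replicate reaching it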;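 note: 0% = neutral control wells and 100% = L-leucinethiol positive control wells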
Target sequence (Q9NZ08 whole entry, looked up): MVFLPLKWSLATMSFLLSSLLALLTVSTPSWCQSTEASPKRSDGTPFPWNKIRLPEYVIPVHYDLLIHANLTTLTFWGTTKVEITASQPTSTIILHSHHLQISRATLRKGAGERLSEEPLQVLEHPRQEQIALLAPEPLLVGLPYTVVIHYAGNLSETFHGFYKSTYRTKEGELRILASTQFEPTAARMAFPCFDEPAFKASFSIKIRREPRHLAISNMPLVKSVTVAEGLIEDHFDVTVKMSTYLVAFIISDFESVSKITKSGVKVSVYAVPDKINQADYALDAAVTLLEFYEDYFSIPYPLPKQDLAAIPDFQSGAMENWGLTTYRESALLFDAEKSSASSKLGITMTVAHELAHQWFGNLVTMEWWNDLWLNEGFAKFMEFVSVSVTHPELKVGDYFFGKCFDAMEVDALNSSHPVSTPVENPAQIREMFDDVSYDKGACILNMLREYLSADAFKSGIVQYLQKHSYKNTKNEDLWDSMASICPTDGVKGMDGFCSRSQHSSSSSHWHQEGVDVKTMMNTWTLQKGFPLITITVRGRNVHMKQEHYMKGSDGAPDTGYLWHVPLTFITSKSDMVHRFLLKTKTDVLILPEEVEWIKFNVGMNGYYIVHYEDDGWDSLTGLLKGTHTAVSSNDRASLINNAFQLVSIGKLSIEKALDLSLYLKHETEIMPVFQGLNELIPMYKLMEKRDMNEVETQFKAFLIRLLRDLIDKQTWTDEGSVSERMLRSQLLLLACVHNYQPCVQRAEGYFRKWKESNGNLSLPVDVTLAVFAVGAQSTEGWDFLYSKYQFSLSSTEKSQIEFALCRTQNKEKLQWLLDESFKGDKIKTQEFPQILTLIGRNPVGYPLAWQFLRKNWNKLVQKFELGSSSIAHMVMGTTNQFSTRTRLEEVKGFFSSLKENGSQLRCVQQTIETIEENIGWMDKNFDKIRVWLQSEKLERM
Env fusion inh – inhibitors of HIV-1 Env-driven cell-cell fusion, primary screen, HeLa-JRFL effector, CEM21 target cells, luciferase; inhibition, % at 12.3 µM; actives 1.1% (n = 360,000); AID 651610, 2012;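 active = mean replicate inhibition score of at least 50 and every replicate individually at or above 50; inconclusive = only one of the two criteria met; inactive = mean below 50 and not all replicates reaching 50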;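 note: 0% = plate neutral controls and 100% = maraviroc near 300 nM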
Wnt bcat act – Wnt/beta-catenin pathway activators, primary screen, cell-based, plate reader, single point; Wnt/beta-catenin reporter cell assay, activator; activation, % at 9.35 µM; actives 1.2% (n = 300,000); AID 743398, 2014; in the data active = activation above about 30%, passing the limit was not always enough; inconclusive = no clear call, values can overlap the other calls;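 note: 0% = neutral control wells and 100% = positive control wells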
* hit, by the source's call; [ ] = another dose, or the depositor's remark.

How did CCOC(=O)CSC1=C(C#N)C(C)C2=C(CCCC2=O)N1 (centres undefined) do in these assays?
Cneo AK release: 2; esBAF inh: 62*

What do the screens show for `CN(C)/N=C/C=C1\CCC/C(=C/c2cccs2)C1=O`?
MITF act: 53; esBAF inh: 36; ERAP1 inh: -2; Env fusion inh: -162; Wnt bcat act: 52*

How did COc1ccc(N=Nc2cc(C)ccc2O)cc1 do in these assays?
MITF act: 60; ERAP1 inh: -1; Env fusion inh: -270; Wnt bcat act: 54*

Results for COc1ccc2c3c(n(C)c2c1)[C@@H](CO)N(CC1CCCC1)CC31CCN(C(C)=O)CC1 ?
ERAP1 inh: 1

What do the screens show for `O=[N+]([O-])c1ccc(C=CC=Cc2ccccc2)cc1`?
Cneo AK release: 1; esBAF inh: 56*; ERAP1 inh: 0; Env fusion inh: -32; Wnt bcat act: 0

What do the screens show for `COCCNC(=O)c1ccc2c(Cl)c3c(nc2c1)CCC3`?
Cneo AK release: -3; MITF act: 100*; esBAF inh: inconclusive; ERAP1 inh: 5; Env fusion inh: -31; Wnt bcat act: 36*

How did CCCNC(=O)N[C@@H]1C=C[C@@H](CC(=O)NC2CCC2)O[C@@H]1CO do in these assays?
Cneo AK release: -2; esBAF inh: -1; ERAP1 inh: 3; Env fusion inh: -23[16.7 µM]

How did COc1ccc(/C=N/Nc2ccccn2)cc1O do in these assays?
MITF act: 85*; esBAF inh: 14; ERAP1 inh: 1; Env fusion inh: -61; Wnt bcat act: 48*

How did Cn1c(C(=O)NCc2ccccn2)cc2c(=O)n3ccccc3nc21 do in these assays?
MITF act: inconclusive; esBAF inh: 54*

What do the screens show for `Cc1ccc(SCC(=O)NC(=O)NCCC(C)C)c(C)c1`?
Cneo AK release: 0; MITF act: 7; Env fusion inh: 17; Wnt bcat act: 41*

What do the screens show for `OCC1CCCN(C(=S)Nc2ccc(Nc3ccccc3)cc2)C1` (centres undefined)?
Cneo AK release: -8; MITF act: 49; esBAF inh: 47*; ERAP1 inh: 0; Env fusion inh: -14; Wnt bcat act: 3

Results for Cc1ccccc1-c1nnc(-c2ccccc2C)o1 ?
Cneo AK release: -4; MITF act: 58; Env fusion inh: -198; Wnt bcat act: 47*

How did O=S(=O)(Nc1cccc(-c2cn3c(n2)SCC3)c1)c1ccccc1F do in these assays?
Cneo AK release: -2; MITF act: 0; esBAF inh: 1; ERAP1 inh: 37*; Env fusion inh: inactive; Wnt bcat act: 0

How did O=C(Nc1nc(-c2ccc(Cl)s2)cs1)c1cccs1 do in these assays?
Cneo AK release: -6; MITF act: 41; esBAF inh: 69*

How did C[C@H](CO)N1C[C@H](C)[C@@H](CN(C)Cc2ccncc2)Oc2ccc(NS(=O)(=O)c3ccccc3)cc2C1=O do in these assays?
Cneo AK release: 2; esBAF inh: 1; ERAP1 inh: 1

How did COCC(=O)N1CC(=O)N2[C@H](CO)[C@@H](c3ccc(C#CCc4ccccc4)cc3)[C@H]2C1 do in these assays?
ERAP1 inh: 5

How did COc1ccc(-c2cn3cccnc3n2)cc1Br do in these assays?
MITF act: 81*; ERAP1 inh: -39; Env fusion inh: -2; Wnt bcat act: 20

How did CC(C)c1cc(C(=O)NCc2ccco2)no1 do in these assays?
Cneo AK release: 1; MITF act: 51; esBAF inh: 29; ERAP1 inh: 2; Env fusion inh: -3; Wnt bcat act: 11
